Measurements reported in ChEMBL document CHEMBL2176909, “Kaurenoic acid from Sphagneticola trilobata Inhibits Inflammatory Pain: effect on cytokine production and activation of the NO-cyclic GMP-protein kinase G-ATP-sensitive potassium channel signaling pathway” (J Nat Prod, 2012).
The source made the active and inactive calls.

Tests used:
Mus musculus [1] = experiment: Hepatotoxicity in Swiss mouse assessed as change in plasma AST level at 2.5 mg/kg, po for 7 days measured over 7 days relative to vehicle-treated control; assay type: toxicity, organism-based; set-up: dose 2.5 mg/kg, route oral; conditions: in vivo, 168 h
Summary of the method: (§1)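 Mice dosed po daily for 7 days: vehicle (2% DMSO/saline or Tris/HCl pH 8.0), 10 mg/kg, or indomethacin 2.5 mg/kg. Heparinized blood is drawn under terminal anesthesia, and plasma AST and ALT are measured with a diagnostic kit. n = 8.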

Mus musculus [2] = experiment: Hepatotoxicity in Swiss mouse assessed as change in plasma ALT level at 2.5 mg/kg, po for 7 days measured over 7 days relative to vehicle-treated control; assay type: toxicity, organism-based; set-up: dose 2.5 mg/kg, route oral; conditions: in vivo, 168 h; summary of the method: as §1
Mus musculus [3] = experiment: Antihyperalgesic activity in carrageenan-induced mechanical hyperalgesia Swiss mouse model assessed as paw withdrawal latency at 5 mg/kg, ip administered 40 mins prior to challenge by electronic pressure-meter test; assay type: functional, organism-based; set-up: dose 5 mg/kg
Summary of the method: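 Male Swiss mice dosed po (1–10 mg/kg, 2% DMSO in saline) 30 min before intraplantar carrageenin (100 μg/paw). Control indomethacin 5 mg/kg ip given 40 min before. Electronic pressure-meter readings at 1, 3 and 5 h, mean of three. Δ withdrawal threshold (g) is the post-stimulus reading minus zero-time. n = 5.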

Mus musculus [4] = experiment: Antinociceptive activity in Swiss mouse assessed as inhibition of PBQ-induced writhing at 5 mg/kg, ip administered 30 mins prior to PBQ challenge; assay type: functional, organism-based; set-up: dose 5 mg/kg
Mus musculus [5] = experiment: Gastrointestinal toxicity in Swiss mouse assessed as increase in stomach MPO activity at 2.5 mg/kg, po for 7 days measured over 7 days relative to vehicle-treated control; assay type: organism-based; set-up: dose 2.5 mg/kg, route oral; conditions: in vivo, 168 h
Summary of the method: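 Mice dosed po daily for 7 days: vehicle (2% DMSO/saline or Tris/HCl pH 8.0), 10 mg/kg, or indomethacin 2.5 mg/kg. Stomach is homogenized in 50 mM phosphate buffer pH 6.0 with 0.5% HTAB. Supernatant is reacted with o-dianisidine/H2O2 and read at 450 nm. Results expressed as neutrophils ×10^4/mg tissue from a neutrophil standard curve. n = 8.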

Mus musculus [6] = experiment: Antinociceptive activity in Swiss mouse assessed as inhibition of acetic acid-induced writhing at 5 mg/kg, ip administered 30 mins prior to acetic acid challenge; assay type: functional, organism-based; set-up: dose 5 mg/kg

Compound: COc1ccc2c(c1)c(CC(=O)O)c(C)n2C(=O)c1ccc(Cl)cc1 [INDOMETHACIN]
- Activity (Mus musculus [1]): Toxic
- Activity (Mus musculus [2]): Toxic
- Activity (Mus musculus [3]): Active
- inhibition (Mus musculus [4]): Active
- Activity (Mus musculus [5]): Toxic
- inhibition (Mus musculus [6]): Active
